Measured values from PMC4495401 (Genes & Development, 2015).
Substitutions are numbered along the chain they refer to. Entries after “also recorded” stand apart in the source; their conditions may differ.

What was measured:
[1] = target: T1, SIRT1-143CS (C253S, C268S, C501S, C502S) (Homo sapiens, UniProt Q96EB6, C253S/C268S/C501S/C502S/DEL513-640); experiment: ITC peptide binding, SIRT1-143CS; conditions: 25°C, 0.5 mM resveratrol
T1 sequence (Q96EB6 with tags, fused parts or gaps C253S/C268S/C501S/C502S/DEL513-640 limits assumed): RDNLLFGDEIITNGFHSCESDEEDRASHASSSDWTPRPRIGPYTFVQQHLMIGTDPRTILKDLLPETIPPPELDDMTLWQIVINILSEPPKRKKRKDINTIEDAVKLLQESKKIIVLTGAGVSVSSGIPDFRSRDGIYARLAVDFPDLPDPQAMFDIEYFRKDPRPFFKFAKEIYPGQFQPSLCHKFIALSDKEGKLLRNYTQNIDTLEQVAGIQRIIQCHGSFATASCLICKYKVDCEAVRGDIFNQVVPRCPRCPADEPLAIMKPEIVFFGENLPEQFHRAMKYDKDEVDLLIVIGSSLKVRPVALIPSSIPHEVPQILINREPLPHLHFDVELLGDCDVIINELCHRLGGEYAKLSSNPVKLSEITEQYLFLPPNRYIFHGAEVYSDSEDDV
Procedure, shortened: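 p53-AMC peptide ([acR]HK[Kac]-AMC) at 1.5 mM was titrated into 0.1 mM SIRT1 protein at 25°C with 600 rpm stirring. The run used 20 injections, a 0.5 μL first drop that was not used, 2 μL drops thereafter and 2 min intervals. Titrant and protein were both in 20 mM HEPES pH 7.5, 150 mM NaCl, 10% glycerol, with or without 0.5 mM resveratrol. Buffer-only titrant heat was subtracted, and KD came from a one-site fit.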

p53-AMC peptide = experiment: ITC, resveratrol to p53-AMC peptide; type: binding; conditions: 25°C
[2] = target: SIRT1 NTD (isolated protein domain); experiment: ITC, resveratrol to isolated SIRT1 NTD; type: binding, human; conditions: 25°C
SIRT1-143CS = target: T2, SIRT1-143CS (Homo sapiens, UniProt Q96EB6, C253S/C268S/C501S/C502S/DEL513-640); type: biochemical; conditions: 0.2 mM resveratrol, PBS pH 7.4, 37°C
T2 sequence (Q96EB6 with tags, fused parts or gaps C253S/C268S/C501S/C502S/DEL513-640 limits assumed): T1 sequence (Q96EB6 with tags, fused parts or gaps C253S/C268S/C501S/C502S/DEL513-640 limits assumed)

SIRT1-143 = experiment: Enzyme-coupled deacetylation assay, SIRT1-143; type: biochemical, human; conditions: p53-AMC substrate, 0.5 mM resveratrol (Fig. 1B)
Procedure, shortened: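 Purified tag-free SIRT1 fragments (his-sumo tag removed after Ni-IDA, then size exclusion) in the continuous nicotinamidase/glutamate dehydrogenase-coupled assay. NADH oxidation was read at 340 nm using an extinction coefficient of 6.22 mM−1 cm−1. Reactions at 37°C in PBS pH 7.4, started with NAD, with and without resveratrol. Background from no-NAD controls was subtracted.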

SIRT1 E230K mutant = target: T3, SIRT1 E230K mutant (Homo sapiens, UniProt Q96EB6, C253S/C268S/C501S/C502S/DEL513-640/E230K); experiment: Enzyme-coupled deacetylation assay, SIRT1 E230K; type: biochemical; conditions: p53-AMC 100 μM, 0.2 mM resveratrol, PBS pH 7.4, 37°C
T3 sequence (Q96EB6 with tags, fused parts or gaps E230K/C253S/C268S/C501S/C502S/DEL513-640 limits assumed): T1 sequence (Q96EB6 with tags, fused parts or gaps C253S/C268S/C501S/C502S/DEL513-640 limits assumed) with E88K
Procedure, shortened: (§1)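 Mutants are made in the SIRT1-143CS background. Continuous coupled assay in PBS pH 7.4: 2 mM NAD, 100 μM p53-AMC, ±0.2 mM resveratrol, 0.2 mM NADH, 3.3 mM α-ketoglutarate, 1 μM PncA, 3 U glutamate dehydrogenase, 1 mM DTT, 2% DMSO. Pre-equilibrated 5–10 min at 37°C without NAD, then started with NAD. A340 followed 15 min, minus no-NAD background. Rate taken from the linear portion, three repeats.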

SIRT1 E230A mutant = target: T4, SIRT1 E230A mutant (Homo sapiens, UniProt Q96EB6, C253S/C268S/C501S/C502S/DEL513-640/E230A); experiment: Enzyme-coupled deacetylation assay, SIRT1 E230A; type: biochemical; conditions: p53-AMC 100 μM, 0.2 mM resveratrol, PBS pH 7.4, 37°C
T4 sequence (Q96EB6 with tags, fused parts or gaps E230A/C253S/C268S/C501S/C502S/DEL513-640 limits assumed): T1 sequence (Q96EB6 with tags, fused parts or gaps C253S/C268S/C501S/C502S/DEL513-640 limits assumed) with E88A
Procedure, shortened: as §1

SIRT1 Q222A/N226A mutant = target: T5, SIRT1 Q222A/N226A mutant (Homo sapiens, UniProt Q96EB6, C253S/C268S/C501S/C502S/DEL513-640/N226A/Q222A); experiment: Enzyme-coupled deacetylation assay, SIRT1 Q222A/N226A; type: biochemical; conditions: p53-AMC 100 μM, 0.2 mM resveratrol, PBS pH 7.4, 37°C
T5 sequence (Q96EB6 with tags, fused parts or gaps Q222A/N226A/C253S/C268S/C501S/C502S/DEL513-640 limits assumed): T1 sequence (Q96EB6 with tags, fused parts or gaps C253S/C268S/C501S/C502S/DEL513-640 limits assumed) with Q80A, N84A
Procedure, shortened: as §1

SIRT1 R446A mutant = target: T6, SIRT1 R446A mutant (Homo sapiens, UniProt Q96EB6, C253S/C268S/C501S/C502S/DEL513-640/R446A); experiment: Enzyme-coupled deacetylation assay, SIRT1 R446A; type: biochemical; conditions: p53-AMC 100 μM, 0.2 mM resveratrol, PBS pH 7.4, 37°C
T6 sequence (Q96EB6 with tags, fused parts or gaps C253S/C268S/R446A/C501S/C502S/DEL513-640 limits assumed): T1 sequence (Q96EB6 with tags, fused parts or gaps C253S/C268S/C501S/C502S/DEL513-640 limits assumed) with R304A
Procedure, shortened: as §1

SIRT5 = conditions: fluorogenic Fluor-de-Lys (FdL) peptide substrate; ref Gertz et al. 2012; cited from earlier work
SIRT3 = conditions: fluorogenic Fluor-de-Lys (FdL) peptide substrate; ref Gertz et al. 2012; cited from earlier work
[3] = test system: fluorophore-attached p53 peptides; conditions: ref Borra et al. 2005; Pacholec et al. 2010; cited from earlier work

binding affinity between resveratrol and the p53-AMC peptide (p53-AMC peptide): too weak to be reliably quantitated | binding affinity between resveratrol and the SIRT1 NTD [2]: too weak to be reliably quantitated | effect of resveratrol on Km for PGC-1α and FOXO3a peptides (SIRT1-143CS; native peptides without fluorophore): less pronounced
Structure (SMILES): Oc1ccc(/C=C/c2cc(O)cc(O)c2)cc1 [resveratrol]
effect of resveratrol on binding between SIRT1 and the p53-AMC peptide [1]: increased the binding between SIRT1 and the p53-AMC peptide | effect of resveratrol on Km for the p53-AMC peptide (SIRT1-143CS): significantly lowered the Km value for the p53-AMC peptide; also recorded: lowered the Km value of the fluorogenic peptide | stimulation of deacetylase activity by resveratrol (SIRT1-143): stimulated by resveratrol in a manner similar to that of the full-length protein | stimulatory effect of resveratrol (SIRT1 E230K mutant): significantly reduced the stimulatory effect of resveratrol | stimulatory effect of resveratrol (SIRT1 E230A mutant): significantly reduced the stimulatory effect of resveratrol | response to the addition of resveratrol (SIRT1 Q222A/N226A mutant): conspicuous level of reduction in response to the addition of resveratrol | level of resveratrol stimulation (SIRT1 R446A mutant): level of resveratrol stimulation similar to that of the E230K mutant | effect on SIRT5 activity (SIRT5): stimulate the activity of SIRT5 | effect on SIRT3 activity (SIRT3): inhibit SIRT3 | interaction with fluorophore-attached p53 peptides [3]: weakly
